STEP block – inhibitors of human striatal-enriched phosphatase STEP; P54829; recombinant STEP, OMFP fluorogenic substrate, fluorescence; inhibition, % at 20 µM; actives 0.25% (n = 360,000); AID 588621;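 active = inhibition at 20 µM, scaled per plate between control wells, above about 37%, limit read from the data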;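 note: 0% = DMSO with enzyme and substrate and 100% = substrate only without enzyme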
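Test system: STEP tyrosine phosphatase / Reagent: OMFP at 25 µM / Doses: 20 µM, 1% DMSO / Read-out: percent inhibition scaled to no-enzyme and uninhibited-enzyme controls, plate-pattern corrected / Detection: FITC-channel fluorescence of OMFP product / Medium: Bis-Tris buffer pH 6.0, 2.5 mM DTT, 0.005% Tween 20 / Schedule: 20 min at room temperature, dark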
Scp1 inh – blocks human Scp-1 phosphatase activity; Recombinant Scp1, phosphopeptide, malachite green phosphate absorbance; inhibition, % at 20 µM; actives 0.88% (n = 340,000); AID 493091;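 active = inhibition above about 50% at 20 µM, limit read from the data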;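 note: plate controls were DMSO wells with enzyme for no effect and wells lacking enzyme for full effect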
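Test system – truncated SCP-1 phosphatase (76-261aa) · Reagent – Phosphorylated 17-residue peptide substrate · Incubation – 45 min room-temperature reaction, 5 min colour, 30 min stabiliser · Detection – colorimetric phosphate reagent with accelerator and stabiliser, absorbance at 630 nm · Measure – % inhibition at 20 µM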
NadD block – inhibitors of Staphylococcus aureus NadD. actives 0.78% (n = 360,000). inhibition, % at 20 µM. AID 602399. purified NadD enzyme, colorimetric absorbance read-out; in the data active = inhibition above about 26%
SUMO1 PPI mod – alters human SUMO1 binding to SIM partners; P63165; SUMO1 binding to a labelled peptide, TR-FRET, 1 h; inhibition, % at 20 µM; actives 0.33% (n = 360,000); in the data active = inhibition above about 37%
DNMT1 block – DNMT1 (human) enzyme inhibition; DNMT1 molecular beacon, Hinp1I cleavage, fluorescence; actives 0.83% (n = 360,000); P26358; inhibition (reported as % activation of signal), % at 10 µM; in the data active = inhibition above about 50%
LMPTP inh – LMPTP (human) inhibition; recombinant LMPTP-A, OMFP fluorogenic substrate, fluorescence intensity; inhibition, % at 20 µM; actives 0.22% (n = 360,000); P24666; AID 651560;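 active = compounds that cut the enzyme signal by at least half of the control window in the single-dose screen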;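 note: plate controls were DMSO wells with enzyme plus substrate for no effect and substrate without enzyme for full effect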
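Material: LMPTP-A; amount: 0.625 nM enzyme; doses: single 20 µM dose; times: reaction 50 min, room temperature, dark; technique: fluorescence intensity of OMFP turnover product; benchmarks: no-enzyme and uninhibited controls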
Scp-1 conf – confirmation of human Scp-1 phosphatase inhibitors | shares compounds with Scp1 inh | recombinant SCP-1 catalytic domain, phosphate release, malachite green absorbance | inhibition, % at 20 µM | actives 61% (n = 2,500);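 note: plate controls were DMSO with enzyme for no effect and buffer wells lacking enzyme for full effect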
MG interference – counter-screen for Scp-1 inhibitors: colorimetric interference | apparent inhibition (interference), % at 20 µM | shares compounds with Scp1 inh | 2,500 tested, under 10 active | Colorimetric interference counterscreen, malachite green absorbance 630 nm;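 note: compounds added after enzyme reaction finished so only phosphate colour detection is probed; plate controls were DMSO wells with completed Scp-1 reaction for no effect and substrate wells lacking enzyme for full effect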
Scp1 DSF – Scp-1 (human) binding by thermal shift. shares compounds with Scp1 inh. Recombinant SCP1, Sypro Orange thermal shift Tm. thermal shift relative to vanadate control, % at 40 µM. actives 25% (n = 1,500). AID 540329;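 active = substances whose mean melting-temperature shift, as a percentage of the reference inhibitor's shift, reaches about 5.3%, limit read from the data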;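 note: 0% = Tm of DMSO wells and 100% = Tm with sodium orthovanadate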
* marks the source's active call; other numbers are inactive results; . = not tested or not shown. This is a sample that favours compounds with a hit; in the whole collection about 2.4% have one here.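 Rule for the calls, unless noted: active = inhibition of at least 30% at 20 µM; inactive = the rest.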

SMILES | STEP block | Scp1 inh | NadD block | SUMO1 PPI mod | DNMT1 block | LMPTP inh | Scp-1 conf | MG interference | others
COc1ccc(CC(=O)Nc2ccc(-c3noc(-c4cc(OC)c(OC)c(OC)c4)n3)cc2)cc1 | -3 | -13 | -4 | -3 | 21 | -1 | . | .
CCn1nc(C)c(CN2CCCC(CO)(Cc3ccccc3)C2)c1C (centres undefined) | 0 | 1 | -3 | -2 | 0 | 0 | . | .
Cc1cccc(C)c1N=C1NN=C(c2ccccc2F)CS1 | 1 | -1 | 2 | -4 | -8 | 2 | . | .
O=[N+]([O-])c1ccc(/C=N/Nc2nc(N3CCCCC3)nc(N3CCCCC3)n2)cc1 | 0 | 3 | 8 | -16 | -1 | 4 | . | .
CCOc1cccc2cc(C(=O)NCc3cccnc3)c(=O)oc12 | -5 | -2 | 1 | -21 | 4 | -2 | . | .
O=C(NC(=S)Nc1ccc(S(=O)(=O)Nc2nccs2)cc1)c1ccc(Br)o1 | 0 | 10 | 1 | 12 | 2 | 2 | . | .
C[n+]1cccc(C(=O)NNC(=O)C23CC4CC(CC(C4)C2)C3)c1 | -1 | 102* | 22 | 1 | -4 | 0 | 13 | -15
CCC(C)(C)NC(=O)C(c1ccccc1F)N(Cc1ccco1)C(=O)c1csnn1 (centres undefined) | -3 | -1 | -3 | 1 | 9 | -1 | . | .
CC(C)c1ccc(/C=C2\SC(=O)N(CC(=O)NC3C=CS(=O)(=O)C3)C2=O)cc1 (centres undefined) | 16 | 57* | 12 | -9 | 37 | 11 | 53* | -7 | Scp1 DSF=-4
CC(/C=C1\SC(=S)N(CCC(=O)Nc2ccc(O)cc2)C1=O)=C\c1ccccc1 | 2 | -7 | 21 | -5 | -19 | 3 | . | .
O=C(COc1ccccc1)NCc1ccco1 | 2 | -4 | -3 | 0 | 3 | -2 | . | .
C=CCOc1cccc(/C=C\c2nc(O)c([N+](=O)[O-])c(=O)[nH]2)c1 | 3 | -7 | 0 | 3 | 6 | -2 | . | .
O=C1NC(=Nc2ccccc2)S/C1=C/c1cccs1 | 6 | 76* | 8 | -11 | 1 | 24 | 59* | -13 | Scp1 DSF=3
CCOC(=O)C1=C(C)N=c2s/c(=C\c3ccc(OCC(=O)O)cc3)c(=O)n2C1c1ccc(Cl)cc1 (centres undefined) | 34 | 31 | 16 | 1 | 8 | 17 | . | .
Cc1ccc2nc(SCC(=O)N(CC(C)C)c3c(N)n(Cc4ccccc4)c(=O)[nH]c3=O)[nH]c2c1 | 3 | 88* | 7 | 0 | -1 | 1 | -1 | -4
O=C(CSc1nc(-c2ccccc2)nc2ccc(F)cc12)Nc1ccc(C(=O)O)cc1 | 11 | 61* | 11 | -7 | 0 | 62* | 53* | -19 | Scp1 DSF=-1
O=C(Nc1ccccc1F)NC1CCCCCCC1 | 2 | -2 | -1 | 0 | -1 | 1 | . | .
O=C1CCCc2oc3c(cc(NS(=O)(=O)c4ccc5c6c(cccc46)C(=O)N5)c4ccccc43)c21 | 6 | -13 | 24 | -10 | -23 | 3 | . | .
CN(C)c1ccc(/C=N/NC(=O)c2ccc(NC(=O)c3ccccc3)cc2)cc1 | 1 | -4 | 10 | 3 | 7 | 0 | . | .
Cc1ccc(CNC(=O)C2(S(=O)(=O)c3ccccc3)CC=CC2)cc1 | 2 | 1 | -2 | -2 | 2 | -1 | . | .
Cc1nn(-c2ccccc2)c(Cl)c1/C=N/NC(=O)c1cccc(S(=O)(=O)N2CCCC2)c1 | 26 | 94* | 4 | -1 | 25 | 4 | 17 | -14
O=C(CSc1nc2ccccc2c(=O)[nH]1)c1ccc(O)cc1O | -6 | -1 | -5 | 6 | 8 | 1 | . | .
Cc1ccc[n+](CC(=O)Nc2ccc(Cl)c([N+](=O)[O-])c2)c1 | -1 | 84* | -9 | -17 | 3 | -1 | -1 | -5

Screening data (PubChem BioAssay)
